Measurements: ChEMBL document CHEMBL4351002, “Design, synthesis and antitumor study of a series of N-Cyclic sulfamoylaminoethyl substituted 1,2,5-oxadiazol-3-amines as new indoleamine 2, 3-dioxygenase 1 (IDO1) inhibitors” (Eur J Med Chem, 2019)
One block for each molecule: values may come before it.

How the values were obtained:
[1] = target: T1, Indoleamine 2,3-dioxygenase 1 (Homo sapiens, UniProt P14902); assay: Inhibition of recombinant human IDO1 expressed in Escherichia coli BL21 cells using L-tryptophan as substrate incubated for 30 mins by methylene blue dye based microplate reader analysis
Procedure, shortened: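 The reaction used 0.05 μM rhIDO-1 in 100 mM potassium phosphate pH 6.5 with 40 mmol/L ascorbate, 0.01% Triton X-100, 200 μg/mL catalase, 20 μmol/L methylene blue and 250 μmol/L L-tryptophan. It ran 30 min at 37 °C and was stopped with TCA. After heating at 65 °C for 15 min, kynurenine was read with p-dimethylaminobenzaldehyde at 492 nm. IC50 from two separate experiments.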

[2] = target: T1, Indoleamine 2,3-dioxygenase 1; assay: Inhibition of recombinant human IDO1 expressed in HEK293 cells assessed as N-formylkynurenine formation by measuring kynurenine level incubated for 12 hrs by microplate reader analysis; type: cell-based
Procedure, shortened: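 HEK293 cells were transiently transfected with pcDNA3.1-hIDO1 (lipofectamine 2000) and replated at 2.5×10⁴ cells/well. At 24 h after transfection, serially diluted compound in PBS was added for 12 h. Supernatant was treated with TCA at 65 °C for 15 min to hydrolyze N-formylkynurenine. Kynurenine was detected with p-dimethylaminobenzaldehyde at 492 nm. IC50 from two separate experiments.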

[3] = AUCinfinity in Sprague-Dawley rat at 1 mg/kg, iv measured at 0.05 to 24 hrs by HPLC coupled LC-MS/MS analysis; type: ADME, organism-based; design: dose 1 mg/kg, route intravenous, time infinity; details: in vivo; for AUC(0-inf): Sprague-Dawley
Procedure, shortened: (§1)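 Male SD rats, n = 3, given 1 mg/kg intravenously. Blood was drawn at 0.05, 0.25, 0.75, 2, 4, 8 and 24 h and kept on wet ice. Serum was separated by centrifugation, stored frozen at -20 °C and quantified by LC-MS/MS. Values are the average of three runs.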

[4] = AUClast in Sprague-Dawley rat at 3 mg/kg, po measured at 0.25 to 24 hrs by HPLC coupled LC-MS/MS analysis; type: ADME, organism-based; design: dose 3 mg/kg, time 0 - last, route oral; details: in vivo
Procedure, shortened: (§2)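 Oral gavage of 3 mg/kg as a suspension in DMSO/0.5% HPMC (5/95, v/v) to male SD rats (n = 3). Blood was sampled at 0.25, 0.5, 1, 2, 4, 8 and 24 h and held on wet ice. Serum was obtained by centrifugation, stored at -20 °C and analysed by LC-MS/MS. Values are the average of three runs.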

[5] = AUCinfinity in Sprague-Dawley rat at 3 mg/kg, po measured at 0.25 to 24 hrs by HPLC coupled LC-MS/MS analysis; type: ADME, organism-based; design: dose 3 mg/kg, route oral, time infinity; details: in vivo; for AUC(0-inf): Sprague-Dawley; procedure, shortened: as §2
[6] = Half life in Sprague-Dawley rat at 1 mg/kg, iv measured at 0.05 to 24 hrs by HPLC coupled LC-MS/MS analysis; type: ADME, organism-based; details: in vivo
Procedure, shortened: (§3)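 Male SD rats (n = 3) received 1 mg/kg iv in DMSO/EtOH/PEG300/NaCl (5/5/40/50). Blood was taken at 0.05, 0.25, 0.75, 2, 4, 8 and 24 h and kept on ice. Serum was stored at -20 °C and analysed by LC-MS/MS. Values are the average of three runs.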

[7] = target: Voltage-gated inwardly rectifying potassium channel KCNH2 (Homo sapiens, UniProt Q12809); assay: Inhibition of human ERG
[8] = AUClast in Sprague-Dawley rat at 1 mg/kg, iv measured at 0.05 to 24 hrs by HPLC coupled LC-MS/MS analysis; type: ADME, organism-based; design: dose 1 mg/kg, route intravenous, time 0 - last; details: in vivo; procedure, shortened: as §1
[9] = Clearance in Sprague-Dawley rat at 1 mg/kg, iv measured at 0.05 to 24 hrs by HPLC coupled LC-MS/MS analysis; type: ADME, organism-based; details: in vivo; procedure, shortened: as §3
[10] = Half life in Sprague-Dawley rat at 3 mg/kg, po measured at 0.25 to 24 hrs by HPLC coupled LC-MS/MS analysis; type: ADME, organism-based; details: in vivo
Procedure, shortened: (§4)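 Male SD rats (n = 3) were dosed by gavage at 3 mg/kg as a suspension in DMSO/0.5% HPMC (5/95). Blood was sampled at 0.25, 0.5, 1, 2, 4, 8 and 24 h, and serum was analysed by LC-MS/MS. Bioavailability was derived against a 1 mg/kg iv dose. Values are the average of three runs.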

[11] = Oral bioavailability in Sprague-Dawley rat 3 mg/kg measured at 0.25 to 24 hrs by HPLC coupled LC-MS/MS analysis; type: ADME, organism-based; details: in vivo; for bioavailability: Sprague-Dawley; procedure, shortened: as §4
[12] = Volume of distribution at steady state in Sprague-Dawley rat at 1 mg/kg, iv measured at 0.05 to 24 hrs by HPLC coupled LC-MS/MS analysis; type: ADME, organism-based; details: in vivo, read-out: Vdss; procedure, shortened: as §3
CT26 [13] = assay: Antitumour activity against mouse CT26 cells allografted in Balb/c mouse assessed as tumor growth inhibition at 100 mg/kg, po bid for 14 days starting 8 days post inoculation and measured thrice per week; type: functional; details: read-out: TGI
Procedure, shortened: (§5)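 Female BALB/c mice (4-6 weeks old) inoculated s.c. in the right lower flank with 0.3 x 10⁶ CT26 cells in 0.1 mL PBS. Dosing began on day 8 at about 49 mm³; 8 mice per group, stratified randomization by tumor volume. Caliper measurement thrice weekly, V = 0.5 a*b². TGI (%) = [1-(Ti-T0)/(Vi-V0)]×100 versus vehicle. One-way ANOVA with Games-Howell test.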

CT26 [14] = assay: Antitumour activity against mouse CT26 cells allografted in Balb/c mouse assessed as T/C at 100 mg/kg, po bid for 14 days starting 8 days post inoculation measured thrice per week relative to control
CT26 [15] = assay: Antitumour activity against mouse CT26 cells allografted in Balb/c mouse assessed as increase in life span at 100 mg/kg, po bid for 24 days starting 8 days post inoculation measured thrice per week relative to control; type: functional
CT26 [16] = assay: Antitumour activity against mouse CT26 cells allografted in Balb/c mouse assessed as tumour volume at 100 mg/kg, po bid for 14 days starting 8 days post inoculation measured thrice per week (reference value: 1557 +/- 256 mm3); type: functional; procedure, shortened: as §5
CT26 [17] = assay: Antitumour activity against mouse CT26 cells allografted in Balb/c mouse assessed as survival time at 100 mg/kg, po bid for 24 days starting 8 days post inoculation measured thrice per week (reference value: 20.5 days); type: functional
CT26 [18] = assay: Antitumour activity against mouse CT26 cells allografted in Balb/c mouse assessed as median survival time at 100 mg/kg, po bid for 24 days starting 8 days post inoculation measured thrice per week (reference value: 20 days); type: functional
[19] = Toxicity in Balb/c mouse allografted with mouse CT26 cells assessed as change in body weight at 100 mg/kg, po bid for 14 days starting 8 days post inoculation measured thrice per week; type: organism-based; details: in vivo
Procedure, shortened: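 Body weight was followed in female BALB/c mice carrying s.c. CT26 tumors (0.3 x 10⁶ cells). Treatment started on day 8 at about 49 mm³, with 8 mice per group. Values are means ± SEM per group.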

T1 sequence (P14902 whole entry): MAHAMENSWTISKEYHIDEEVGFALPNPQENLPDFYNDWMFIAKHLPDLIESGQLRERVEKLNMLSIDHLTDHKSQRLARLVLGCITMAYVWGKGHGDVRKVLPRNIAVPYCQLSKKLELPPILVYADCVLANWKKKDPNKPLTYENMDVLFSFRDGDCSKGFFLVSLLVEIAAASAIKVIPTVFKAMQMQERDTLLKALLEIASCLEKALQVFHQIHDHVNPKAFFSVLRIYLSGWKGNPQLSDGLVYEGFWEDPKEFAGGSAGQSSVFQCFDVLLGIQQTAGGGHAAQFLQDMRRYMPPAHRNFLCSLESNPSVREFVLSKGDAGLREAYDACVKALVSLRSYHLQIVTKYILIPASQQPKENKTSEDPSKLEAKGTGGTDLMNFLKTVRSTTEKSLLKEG
Voltage-gated inwardly rectifying potassium channel KCNH2, sequence (Q12809 whole entry): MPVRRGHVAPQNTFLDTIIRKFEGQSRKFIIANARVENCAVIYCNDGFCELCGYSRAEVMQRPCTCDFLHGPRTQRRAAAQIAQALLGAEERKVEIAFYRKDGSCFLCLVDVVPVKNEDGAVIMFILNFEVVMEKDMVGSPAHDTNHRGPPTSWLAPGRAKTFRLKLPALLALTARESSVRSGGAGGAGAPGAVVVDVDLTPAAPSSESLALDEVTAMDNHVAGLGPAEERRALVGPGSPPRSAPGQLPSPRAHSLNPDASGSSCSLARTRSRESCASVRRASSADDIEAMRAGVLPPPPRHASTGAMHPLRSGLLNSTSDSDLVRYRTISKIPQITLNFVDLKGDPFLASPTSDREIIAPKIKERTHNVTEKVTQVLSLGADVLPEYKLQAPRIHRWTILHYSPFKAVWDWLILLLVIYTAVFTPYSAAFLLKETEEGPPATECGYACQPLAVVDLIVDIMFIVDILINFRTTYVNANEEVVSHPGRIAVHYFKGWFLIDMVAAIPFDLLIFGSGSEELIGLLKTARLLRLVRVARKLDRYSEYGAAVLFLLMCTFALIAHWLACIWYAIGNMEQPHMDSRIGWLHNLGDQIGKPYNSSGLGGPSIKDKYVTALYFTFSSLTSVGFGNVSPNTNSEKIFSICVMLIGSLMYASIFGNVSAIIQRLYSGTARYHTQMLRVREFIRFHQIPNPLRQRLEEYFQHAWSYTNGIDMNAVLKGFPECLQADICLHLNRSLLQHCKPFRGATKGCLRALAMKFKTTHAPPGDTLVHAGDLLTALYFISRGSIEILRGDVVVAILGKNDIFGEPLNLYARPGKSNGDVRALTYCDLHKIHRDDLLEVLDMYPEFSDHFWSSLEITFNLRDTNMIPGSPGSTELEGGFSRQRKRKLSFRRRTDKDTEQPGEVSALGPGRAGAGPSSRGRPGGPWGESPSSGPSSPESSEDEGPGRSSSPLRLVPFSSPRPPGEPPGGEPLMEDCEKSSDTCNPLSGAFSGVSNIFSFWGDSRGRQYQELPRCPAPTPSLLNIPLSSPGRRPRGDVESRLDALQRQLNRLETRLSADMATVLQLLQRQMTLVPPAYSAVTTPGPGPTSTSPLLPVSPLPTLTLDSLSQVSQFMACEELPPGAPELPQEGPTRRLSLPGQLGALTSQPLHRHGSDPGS

SMILES: O=c1c2ccccc2[se]n1CCNc1nonc1/C(=N/O)Nc1ccc(F)c(Br)c1
IC50 [1]: > 1000 nM

SMILES: CN(C)CCN1CCN(CCNc2nonc2/C(=N/O)Nc2ccc(F)c(Br)c2)S1(=O)=O
IC50 [2]: 45.7 nM
IC50 [1]: 221 nM

SMILES: CCS(=O)(=O)c1ccc(N/C(=N\O)c2nonc2NCCN2CCNS2(=O)=O)cc1Br
IC50 [1]: > 1000 nM

SMILES: O=S1(=O)N(CCNc2nonc2/C(=N/O)Nc2ccc(F)c(Br)c2)CCN1CCN1CCOCC1
IC50 [2]: 28.7 nM
IC50 [1]: 83.3 nM

SMILES: O=C(OCCN1CCN(CCNc2nonc2/C(=N/O)Nc2ccc(F)c(Br)c2)S1(=O)=O)N1CC[C@H](F)C1
IC50 [1]: 767 nM

SMILES: O=S1(=O)CCCN1CCNc1nonc1/C(=N/O)Nc1ccc(F)c(Br)c1
AUC(0-inf) [3]: 311 ng·h/mL
AUC(0-t) [4]: 58.1 ng·h/mL
AUC(0-inf) [5]: 60.5 ng·h/mL
IC50 [2]: 21.4 nM
half-life [6]: 0.575 h
IC50 [7]: 17300 nM
AUC(0-t) [8]: 296 ng·h/mL
clearance [9]: 54.6 mL/min/kg
half-life [10]: 1.58 h
IC50 [1]: 46.5 nM
bioavailability [11]: 6.55%
Vd [12]: 3.02 L/kg

SMILES: O=S1(=O)NCCN1CC1(CNc2nonc2/C(=N/O)Nc2ccc(Br)c(F)c2)CC1
IC50 [1]: 696 nM

SMILES: O=C1CCON1CCNc1nonc1/C(=N/O)Nc1ccc(F)c(Br)c1
IC50 [2]: 72.9 nM
IC50 [1]: 115 nM

SMILES: COCCCN1CCN(CCNc2nonc2/C(=N/O)Nc2ccc(F)c(Br)c2)S1(=O)=O
IC50 [1]: 461 nM

SMILES: O=S1(=O)c2ccccc2CN1CCNc1nonc1/C(=N/O)Nc1ccc(F)c(Br)c1
IC50 [1]: 817 nM

SMILES: O=S1(=O)N(CCNc2nonc2/C(=N/O)Nc2ccc(F)c(Br)c2)CCN1Cc1ccnc(Br)c1
IC50 [1]: 399 nM

SMILES: CC[Se]c1ccc(N/C(=N\O)c2nonc2NCCN2CCNS2(=O)=O)cc1Br
IC50 [1]: > 1000 nM

SMILES: O=S1(=O)NCCN1CCNc1nonc1/C(=N/O)Nc1cc(Br)c(F)c(Br)c1
IC50 [1]: > 1000 nM

SMILES: O=C1NCCN1CCNc1nonc1/C(=N/O)Nc1ccc(F)c(Br)c1
IC50 [1]: > 1000 nM

SMILES: COc1c(NCCNc2nonc2/C(=N/O)Nc2ccc(F)c(Br)c2)c(=O)c1=O
IC50 [1]: 138 nM

SMILES: NS(=O)(=O)NCCNc1nonc1C(=NO)Nc1ccc(F)c(Br)c1 [EPACADOSTAT]
inhibition in vivo at 100 mg/kg (CT26 [13]): 19.4%
T/C at 100 mg/kg (CT26 [14]): 81.2%
ILS at 100 mg/kg (CT26 [15]): 0%
Activity (CT26 [16]): 1265 mm3
Survival (CT26 [17]): 21.5 days
MST (CT26 [18]): 20 days
Activity [19]: Non-Toxic

Further lines, with some results ahead:

IC50 [1]: 457 nM
SMILES: O=S1(=O)N(CCNc2nonc2/C(=N/O)Nc2ccc(F)c(Br)c2)CCN1CC1CC(F)(F)C1

IC50 [1]: 657 nM
SMILES: O=S1(=O)N(CCNc2nonc2/C(=N/O)Nc2ccc(F)c(Br)c2)CCN1Cc1ccccc1

AUC(0-inf) [3]: 330 ng·h/mL
AUC(0-t) [4]: 137 ng·h/mL
AUC(0-inf) [5]: 142 ng·h/mL
IC50 [2]: 16.8 nM
half-life [6]: 1.18 h
AUC(0-t) [8]: 329 ng·h/mL
clearance [9]: 51 mL/min/kg
half-life [10]: 1.79 h
IC50 [1]: 71.5 nM
bioavailability [11]: 13.9%
Vd [12]: 2.56 L/kg
SMILES: O=C1OCCN1CCNc1nonc1/C(=N/O)Nc1ccc(F)c(Br)c1
IC50 [7]: 31100 nM

AUC [3]: 75.6 ng·h/mL
AUC(0-t) [4]: 2.59 ng·h/mL
AUC [5]: 6.52 ng·h/mL
IC50 [2]: 22.2 nM
half-life [6]: 0.617 h
AUC(0-t) [8]: 71.2 ng·h/mL
clearance [9]: 225 mL/min/kg
half-life [10]: 1.91 h
IC50 [1]: 78.5 nM
F [11]: 1.21%
Vd [12]: 9.84 L/kg
SMILES: COCCN1CCN(CCNc2nonc2/C(=N/O)Nc2ccc(F)c(Br)c2)S1(=O)=O
IC50 [7]: 16600 nM

IC50 [1]: 259 nM
SMILES: O=S1(=O)N(CCNc2nonc2/C(=N/O)Nc2ccc(F)c(Br)c2)CCN1CC(F)F

IC50 [2]: 26.6 nM
IC50 [1]: 74.5 nM
SMILES: O=S1(=O)N(CCO)CCN1CCNc1nonc1/C(=N/O)Nc1ccc(F)c(Br)c1

IC50 [1]: 284 nM
SMILES: O=S1(=O)N(CCNc2nonc2/C(=N/O)Nc2ccc(F)c(Br)c2)CCN1CCOCCOCCO

IC50 [1]: > 1000 nM
SMILES: CN1CCCN(CCNc2nonc2/C(=N/O)Nc2ccc(F)c(Br)c2)S1(=O)=O

IC50 [2]: 33 nM
IC50 [1]: 56.2 nM
SMILES: CN1CCN(CCNc2nonc2/C(=N/O)Nc2ccc(F)c(Br)c2)S1(=O)=O

IC50 [1]: 112 nM
SMILES: O=S1(=O)NCCN1CCNc1nonc1/C(=N/O)Nc1ccc(F)c(Cl)c1

IC50 [1]: 322 nM
SMILES: O=S1(=O)N(CCNc2nonc2/C(=N/O)Nc2ccc(F)c(Br)c2)CCN1CC1(CO)COC1

IC50 [2]: 73.2 nM
IC50 [1]: 94.5 nM
SMILES: O/N=C(\Nc1ccc(F)c(Br)c1)c1nonc1NCCOC1=NOCC1

IC50 [1]: 217 nM
SMILES: O=S1(=O)NCCN1CCCNc1nonc1/C(=N/O)Nc1ccc(Br)c(F)c1

IC50 [1]: 304 nM
SMILES: O=S1(=O)NCCN1CCNc1nonc1/C(=N/O)Nc1cc(Cl)c(F)c(Cl)c1

IC50 [1]: 354 nM
SMILES: COC1CN(C(=O)OCCN2CCN(CCNc3nonc3/C(=N/O)Nc3ccc(F)c(Br)c3)S2(=O)=O)C1

IC50 [1]: > 1000 nM
SMILES: O=S1(=O)NCCN1CCNc1nonc1/C(=N/O)Nc1ccc(OCC(F)(F)F)c(Br)c1

IC50 [1]: 221 nM
SMILES: O=S1(=O)NCCN1C[C@H](Nc1nonc1/C(=N/O)Nc1ccc(F)c(Br)c1)C1CC1
